Results from ChEMBL document CHEMBL1126204, “Nucleic acid related compounds. 74. Synthesis and biological activity of 2'(and 3')-deoxy-2'(and 3')-methylenenucleoside analogues that function as mechanism-based inhibitors of S-adenosyl-L-homocysteine hydrolase and/or ribonucleotide reductase” (J Med Chem, 1992).
pIC50: −log10 of the molar value.

What was measured:
MT4 = test: In vitro inhibition of MT-4 (Human T-lymphocyte) cell proliferation.; type: functional, cell-based
In short: (§1)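 Human Molt/4F, MT-4, and Raji cells (wild-type, TK⁻ or dCK⁻) in RPMI-1640 with 10% inactivated FCS, 2 mM L-glutamine and 0.075% NaHCO₃, seeded at 7.5 × 10⁵ cells/mL with compound (0.001–500 µM). Incubated 3 days at 37 °C in humidified CO₂; viable cells counted by Coulter counter. IC₅₀ = 50% reduction in viable cells; means of 2–4 independent experiments.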

L1210 [1] = test: In vitro inhibition of L1210 (murine leukemia) cell proliferation.; type: functional, cell-based; conditions: Mus musculus
In short: (§2)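 Murine FM3A or L1210 cells in Eagle's MEM with 10% inactivated FCS, 2 mM L-glutamine and 0.075% NaHCO₃, seeded at 5 × 10⁵ cells/mL with compound (0.001–500 µM). After 2 days at 37 °C in humidified CO₂, viable cells were counted with a Coulter counter. IC₅₀ = 50% fewer viable cells; mean of 2–4 experiments.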

[2] = In vitro inhibition of FM3A (murine carcinoma) cell proliferation.; type: functional; conditions: Mus musculus; in short: as §2
[3] = In vitro inhibition of Molt/4f (Human T-lymphoblast) cell proliferation.; type: functional; in short: as §1
CEM (Homo sapiens) [4] = test: Concentration required to inhibit the proliferation of human T-lymphocyte CEM/o cells by 50%
[5] = Concentration required to inhibit the proliferation of human T-lymphocyte CEM/AK-(Ado kinase deficient) cells by 50%; type: functional
In short: (§3)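 Wild-type CEM and kinase-deficient sublines (AK⁻, dCK⁻, AK⁻/dCK⁻) grown in RPMI-1640 with 10% inactivated FCS, 2 mM L-glutamine and 0.075% NaHCO₃. Cells were exposed to compound at 0.001–500 µM for 3 days at 37 °C in humidified CO₂. Viable cells counted by Coulter counter; IC₅₀ = 50% reduction in viable cells. Mean of 2–4 independent experiments.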

[6] = Concentration required to inhibit the proliferation of human T-lymphocyte CEM/AK-/dCK-(Ado and dCyd kinase deficient) cells by 50%; type: functional; in short: as §3
[7] = Concentration required to inhibit the proliferation of human T-lymphocyte CEM/dCK-(dCyd kinase deficient) cells by 50%; type: functional; in short: as §3
Raji [8] = test: Inhibition of human tumor B-lymphoblast Raji/dCK-(dcyd kinase deficient) cell proliferation; type: functional, cell-based; in short: as §1
L1210 [9] = test: Concentration required to inhibit the proliferation of L1210 murine leukemia cell line by 50% in presence of exogenous nucleoside dCyd (500 ug/mL).; type: functional, cell-based; conditions: Mus musculus
In short: (§4)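 L1210 murine leukemia cells in Eagle's MEM with 10% inactivated fetal calf serum, 2 mM L-glutamine and 0.075% NaHCO₃. 5 × 10⁵ cells/mL were exposed to test compound (0.001–500 µM) together with the stated exogenous nucleoside at subtoxic level. Incubated 2 days at 37 °C in humidified CO₂. Viable cells were counted by Coulter counter. IC₅₀ = 50% reduction in viable cell number; mean of 2–4 independent experiments.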

L1210 [10] = test: Antitumor activity in mice bearing L1210 murine leukemia cell line at a dose of 100 mg/kg/day.; type: functional, Mus musculus
In short: (§5)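 DBA/2 mice (20 g) inoculated ip with 10⁶ L1210 leukemia cells; test agent given ip once daily for 5 successive days beginning 1 day after inoculation, dissolved in Eagle's MEM containing 2.5% Tween (250 μL injection). Untreated tumor-bearing controls; read-out mean survival time in days, 7–15 mice per group.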

L1210 [11] = test: Antitumor activity in mice bearing L1210 murine leukemia cell line at a dose of 50 mg/kg/day.; type: functional, Mus musculus; in short: as §5
Raji [12] = test: Inhibition of human tumor B-lymphoblast Raji/TK-(thymidine kinase deficient) cell proliferation; type: functional, cell-based; in short: as §1
L1210 [13] = test: Concentration required to inhibit the proliferation of L1210 murine leukemia cell line by 50% in presence of exogenous nucleoside (d)Thd (5 ug/mL).; type: functional, cell-based; conditions: Mus musculus; in short: as §4
Homo sapiens [14] = organism: Homo sapiens; test: Concentration required to inhibit the proliferation of human T-lymphocyte CEM/dCK-(dcyd kinase deficient) cells by 50%; type: functional; in short: as §3
Homo sapiens [15] = organism: Homo sapiens; test: Concentration required to inhibit the proliferation of human T-lymphocyte CEM/o cells by 50%; type: functional; in short: as §3
L1210 [16] = test: Concentration required to inhibit the proliferation of L1210 murine leukemia cell line by 50% in presence of exogenous nucleoside dUrd (125 ug/mL).; type: functional, cell-based; conditions: Mus musculus; in short: as §4
Raji [17] = test: Inhibition of human tumor B-lymphoblast Raji/O cell proliferation; type: functional, cell-based; in short: as §1
[18] = Concentration required to inhibit the proliferation of human T-lymphocyte CEM/AK-(Ado kinase deficient) cells by 50%
L1210 [19] = test: Concentration required to inhibit the proliferation of L1210 murine leukemia cell line by 50% in presence exogenous necleoside Guo (50 uM).; type: functional, cell-based; conditions: Mus musculus; in short: as §4
L1210 [20] = test: Concentration required to inhibit the proliferation of L1210 murine leukemia cell line by 50% in presence exogenous necleoside Ado (100 uM).; type: functional, cell-based; conditions: Mus musculus, in the assay text read “1000 uM” for “100 uM”; in short: as §4
[21] = Concentration required to inhibit the proliferation of human T-lymphocyte CEM cells by 50% in presence exogenous necleoside Ado+dCyd (100 uM).; type: functional, cell-based; conditions: CCRF-CEM, in the assay text read “1000 uM” for “100 uM”
In short: (§6)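 CEM human T-lymphocytes in RPMI-1640 with 10% inactivated FCS, 2 mM L-glutamine and 0.075% NaHCO₃. Test compound (0.001–500 µM) was co-added with the stated subtoxic exogenous nucleoside(s). Incubated 3 days at 37 °C in humidified CO₂, then viable cells counted by Coulter counter. IC₅₀ is the level giving 50% fewer viable cells; means of 2–4 independent experiments.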

[22] = Concentration required to inhibit the proliferation of human T-lymphocyte CEM cells by 50% in presence exogenous necleoside Ado (100 uM).; type: functional, cell-based; conditions: CCRF-CEM, in the assay text read “1000 uM” for “100 uM”; in short: as §6
[23] = Concentration required to inhibit the proliferation of human T-lymphocyte CEM cells by 50% in presence exogenous necleoside dCyd (100 uM).; type: functional, cell-based; conditions: CCRF-CEM, in the assay text read “1000 uM” for “100 uM”; in short: as §6
[24] = Concentration required to inhibit the proliferation of human T-lymphocyte CEM/AK-/dCK-(Ado and dCyd kinase deficient) cells by 50%
[25] = Concentration required to inhibit the proliferation of human T-lymphocyte CEM/dCK-(dCyd kinase deficient) cells by 50%
L1210 [26] = test: Concentration required to inhibit the proliferation of L1210 murine leukemia cell line by 50% in presence exogenous necleoside dCyd (100 uM).; type: functional, cell-based; conditions: Mus musculus, in the assay text read “1000 uM” for “100 uM”; in short: as §4
L1210 [27] = test: Antitumor activity in mice bearing L1210 murine leukemia cell line at a dose of 25 mg/kg/day.; type: functional, Mus musculus; in short: as §5
L1210 [28] = test: Concentration required to inhibit the proliferation of L1210 murine leukemia cell line by 50% in presence exogenous necleosides dCyd+Ado (100 uM).; type: functional, cell-based; conditions: Mus musculus, in the assay text read “1000 uM” for “100 uM”; in short: as §4
CEM (Homo sapiens) [29] = test: Concentration required to inhibit the proliferation of human T-lymphocyte CEM/o cells by 50%; remark: listed apart in the source
L1210 [30] = test: Antitumor activity in mice bearing L1210 murine leukemia cell line at a dose of 12.5 mg/kg/day.; type: functional, Mus musculus; in short: as §5

C=C1[C@H](n2cnc3c(O)ncnc32)O[C@H](CO)[C@H]1O
pIC50 (MT4): < 3.70
pIC50 (L1210 [1]): 4.22
pIC50 [2]: 3.95
pIC50 [3]: < 3.70

C=C1[C@H](n2ccc(=O)[nH]c2=O)O[C@H](CO)[C@H]1O
pIC50 (MT4): < 3.30
pIC50 (L1210 [1]): < 3.30
pIC50 [2]: < 3.30
pIC50 [3]: < 3.30

C=C1[C@@H](O)[C@H](n2cnc3c(S)nc(N)nc32)O[C@@H]1CO
pIC50 (MT4): 4.92
pIC50 (L1210 [1]): 3.68
pIC50 [2]: 3.31
pIC50 [3]: 3.56

C=C1[C@@H](O)[C@H](n2cnc3c(O)nc(N)nc32)O[C@@H]1CO
pIC50 (CEM (Homo sapiens) [4]): < 3.30
pIC50 [5]: < 3.30
pIC50 (MT4): < 3.70
pIC50 (L1210 [1]): < 3.70
pIC50 [6]: < 3.30
pIC50 [2]: < 3.70
pIC50 [7]: < 3.30
pIC50 [3]: < 3.70

C=C1[C@@H](O)[C@H](n2cnc3c(OC)nc(N)nc32)O[C@@H]1CO
pIC50 (MT4): < 3.30
pIC50 (L1210 [1]): 3.35
pIC50 [2]: 3.36
pIC50 [3]: < 3.30

C=C1C(n2ccc(N)nc2=O)O[C@H](CO)[C@@H]1O (stereo partly drawn)
pIC50 (Raji [8]): 4.51
pIC50 (L1210 [9]): 3.32
Mean survival time (L1210 [10]): 15.6 days
Mean survival time (L1210 [11]): 12 days
pIC50 (MT4): 6.72
pIC50 (L1210 [1]): 5.70
pIC50 (Raji [12]): 7.46
pIC50 [2]: 4.96
pIC50 (L1210 [13]): 5.93
pIC50 (Homo sapiens [14]): 4.22
pIC50 (Homo sapiens [15]): 7.34
pIC50 (L1210 [16]): 5.83
pIC50 (Raji [17]): 7.60
pIC50 [3]: 6.96

C=C1[C@H](n2cnc3c(N)nc(N)nc32)O[C@H](CO)[C@H]1O
pIC50 [18]: 4.42
pIC50 (L1210 [19]): 4.36
Mean survival time (L1210 [10]): 2 days
pIC50 (L1210 [20]): 4.32
Mean survival time (L1210 [11]): 3 days
pIC50 [21]: 4.02
pIC50 (MT4): < 3.30
pIC50 (L1210 [1]): 5.09
pIC50 [22]: 4.68
pIC50 [23]: 3.88
pIC50 [24]: 3.71
pIC50 [2]: 4.17
pIC50 [25]: 3.71
pIC50 (L1210 [26]): 4.80
Mean survival time (L1210 [27]): 8.7 days
pIC50 (L1210 [28]): 4.39
pIC50 (CEM (Homo sapiens) [29]): 5.11
Mean survival time (L1210 [30]): 9.1 days
pIC50 [3]: 4.66

C=C1[C@@H](O)[C@H](n2ccc(=O)[nH]c2=O)O[C@@H]1CO
pIC50 (MT4): 3.35
pIC50 (L1210 [1]): < 3.30
pIC50 [2]: < 3.30
pIC50 [3]: < 3.30

C=C1[C@@H](O)[C@H](n2cnc3c(SC)nc(N)nc32)O[C@@H]1CO
pIC50 (MT4): < 3.30
pIC50 (L1210 [1]): < 3.30
pIC50 [2]: < 3.30
pIC50 [3]: < 3.30

C=C1[C@H](n2cnc3c(S)nc(N)nc32)O[C@H](CO)[C@H]1O
pIC50 (MT4): 6.32
pIC50 (L1210 [1]): 4.70
pIC50 [2]: 4.59
pIC50 [3]: 4.62

C=C1[C@@H](O)[C@H](n2cnc3c(O)ncnc32)O[C@@H]1CO
pIC50 (MT4): < 3.70
pIC50 (L1210 [1]): < 3.70
pIC50 [2]: < 3.70
pIC50 [3]: < 3.70
